Data set [1] relates to P388. Put plainly: Antitumor activity against mouse P388 cells allografted in male CDF1 mouse assessed as disease cures by measuring 30-days host survival at 25 mg/kg, ip administered daily for 9 days as Klucel suspension starting 24 hrs after tumor inoculation relative to control. It is filed as functional. The conditions noted are these: route intraperitoneal. A digest of the protocol: (§1)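 P388 leukemia given as an ascitic fluid cell inoculum, ip, to mice of the strain and sex in each line. Nine daily ip doses were given in a Klucel (hydroxypropylcellulose) suspension, starting 24 h after inoculation. Read-out is median survival time as %T/C, with >125 taken as significant; a "cure" means 30-day survival.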

Data set [2] relates to L1210. Nature of the data set: Antileukemic activity against mouse L1210 cells allografted in female BDF1 mouse assessed as change in body weight at 200 mg/kg, ip administered daily for 9 days as Klucel suspension starting 24 hrs after tumor inoculation. Format: functional. To be noted: route intraperitoneal. In a few lines:
(§2)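 Ascitic fluid carrying L1210 cells was inoculated ip. Compound was given ip as a Klucel (hydroxypropylcellulose) suspension in nine daily doses, starting 24 h after inoculation. Body-weight difference (treated minus control) was recorded on day 5. Survival was scored as %T/C of mean survival time.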

Data set [3] deals with P388. Put plainly: Antitumor activity against mouse P388 cells allografted in female CDF1 mouse assessed as change in body weight at 200 mg/kg, ip administered daily for 9 days as Klucel suspension starting 24 hrs after tumor inoculation. Format: functional. The conditions noted are these: route intraperitoneal. In a few lines:
(§3)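 Ascitic fluid carrying P388 cells was inoculated ip. Compound was given ip in nine daily doses, starting 24 h after inoculation, in Klucel (hydroxypropylcellulose) suspension or in saline with Tween-80. Body-weight difference (treated minus control) was recorded on day 5. Survival was scored as %T/C of median survival time, and 30-day survival counted as cure.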

The subject of data set [4] is L1210. Put plainly: Antileukemic activity against mouse L1210 cells allografted in female BDF1 mouse assessed as change in body weight at 50 mg/kg, ip administered daily for 9 days as Klucel suspension starting 24 hrs after tumor inoculation. It is filed as functional. The conditions noted are these: route intraperitoneal. A digest of the protocol: as §2
For data set [5], the system named is P388. Put plainly: Antitumor activity against mouse P388 cells allografted in female CDF1 mouse assessed as change in body weight at 100 mg/kg, ip administered daily for 9 days as Klucel suspension starting 24 hrs after tumor inoculation. The conditions noted are these: route intraperitoneal. Format: functional. A digest of the protocol:
as §3

The test system of data set [6] is P388. Nature of the data set: Antitumor activity against mouse P388 cells allografted in male CDF1 mouse assessed as disease cures by measuring 30-days host survival at 50 mg/kg, ip administered daily for 9 days as Klucel suspension starting 24 hrs after tumor inoculation relative to control. It is filed as functional. The conditions noted are these: route intraperitoneal. In a few lines: as §1

For data set [7], the system named is P388. Nature of the data set: Antitumor activity against mouse P388 cells allografted in male CDF1 mouse assessed as disease cures by measuring 30-days host survival at 12.5 mg/kg, ip administered daily for 9 days as Klucel suspension starting 24 hrs after tumor inoculation relative to control. It is filed as functional. To be noted: route intraperitoneal. A digest of the protocol:
as §1

For data set [8], the system named is P388. Put plainly: Antitumor activity against mouse P388 cells allografted in female CDF1 mouse assessed as disease cures by measuring 30-days host survival at 50 mg/kg, ip administered daily for 9 days as Klucel suspension starting 24 hrs after tumor inoculation relative to control. It is filed as functional. To be noted: route intraperitoneal. In a few lines:
as §1

The test system of data set [9] is P388. Nature of the data set: Antitumor activity against mouse P388 cells allografted in female BDF1 mouse assessed as change in body weight at 25 mg/kg, ip administered daily for 9 days as Klucel suspension starting 24 hrs after tumor inoculation. It is filed as functional. The conditions noted are these: route intraperitoneal. A digest of the protocol: as §3

Data set [10] relates to P388. Nature of the data set: Antitumor activity against mouse P388 cells allografted in female CDF1 mouse assessed as disease cures by measuring 30-days host survival at 100 mg/kg, ip administered daily for 9 days as Klucel suspension starting 24 hrs after tumor inoculation relative to control. It is filed as functional. The conditions noted are these: route intraperitoneal. A digest of the protocol: as §1

Data set [11] relates to Mus musculus. Nature of the data set: Toxicity in male CDF1 mouse allografted with mouse P388 cells assessed as animal survival at 50 mg/kg, ip administered daily for 9 days as Klucel suspension starting 24 hrs after tumor inoculation. It is filed as organism-based. Further details: dose 50 mg/kg, route intraperitoneal. To be noted: in vivo. In a few lines: (§4)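 P-388 leukemia ascitic fluid inoculated ip. Compound given ip as a suspension in Klucel (hydroxypropylcellulose), once daily for nine doses beginning 24 h post-inoculation. Acute toxicity assessed as toxicity-day survivors per group. Survival was followed up to 30 days, with 30-day survival counted as "cure". Follows NCI screening protocols.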

Data set [12] deals with L1210. Nature of the data set: Antileukemic activity against mouse L1210 cells allografted in female BDF1 mouse assessed as change in body weight at 100 mg/kg, ip administered daily for 9 days as Klucel suspension starting 24 hrs after tumor inoculation. Format: functional. To be noted: route intraperitoneal. A digest of the protocol:
as §2

For data set [13], the system named is P388. Nature of the data set: Antitumor activity against mouse P388 cells allografted in male CDF1 mouse assessed as disease cures by measuring 30-days host survival at 6.25 mg/kg, ip administered daily for 9 days as Klucel suspension starting 24 hrs after tumor inoculation relative to control. Format: functional. The conditions noted are these: route intraperitoneal. In a few lines:
as §1

For data set [14], the system named is Mus musculus. Put plainly: Toxicity in female BDF1 mouse allografted with mouse L1210 cells assessed as animal survival at 50 mg/kg, ip administered daily for 9 days as Klucel suspension starting 24 hrs after tumor inoculation measured on fifth day. Also noted: dose 50 mg/kg, route intraperitoneal. Format: organism-based. To be noted: in vivo. In a few lines: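 L1210 leukemia passaged as ascitic fluid and inoculated ip. Test agent given ip as a Klucel (hydroxypropylcellulose) suspension, nine daily doses starting 24 h after tumor inoculation. Acute toxicity read as toxicity-day survivors per group (out of 6), recorded on day 5. Animal weight difference T − C was also recorded. Follows NCI screening protocols.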

The test system of data set [15] is Mus musculus. Nature of the data set: Toxicity in female CDF1 mouse allografted with mouse P388 cells assessed as animal survival at 200 mg/kg, ip administered daily for 9 days as Klucel suspension starting 24 hrs after tumor inoculation. Format: organism-based. Further details: dose 200 mg/kg, route intraperitoneal. The conditions noted are these: in vivo. A digest of the protocol:
as §4

For data set [16], the system named is P388. Put plainly: Antitumor activity against mouse P388 cells allografted in male CDF1 mouse assessed as change in body weight at 50 mg/kg, ip administered daily for 9 days as Klucel suspension starting 24 hrs after tumor inoculation. To be noted: route intraperitoneal. It is filed as functional. A digest of the protocol:
as §3

The subject of data set [17] is P388. Nature of the data set: Antitumor activity against mouse P388 cells allografted in female BDF1 mouse assessed as disease cures by measuring 30-days host survival at 25 mg/kg, ip administered daily for 9 days as Klucel suspension starting 24 hrs after tumor inoculation relative to control. It is filed as functional. To be noted: route intraperitoneal. In a few lines: as §1

A short description of data set [18]: Cytotoxicity against human 9KB cells treated as ethanol solution. Format: functional. To be noted: read-out: ED50 (the source's name). A digest of the protocol:
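Compound applied as an ethanol solution; activity read out as ED50 under the general screening protocol.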

In data set [19] the test system is Mus musculus. Nature of the data set: Toxicity in female BDF1 mouse allografted with mouse P388 cells assessed as animal survival at 12.5 mg/kg, ip administered daily for 9 days as Klucel suspension starting 24 hrs after tumor inoculation. It is filed as organism-based. Further details: dose 12.5 mg/kg, route intraperitoneal. The conditions noted are these: in vivo. A digest of the protocol: as §4

The test system of data set [20] is P388. Nature of the data set: Antitumor activity against mouse P388 cells allografted in male CDF1 mouse assessed as change in body weight at 12.5 mg/kg, ip administered daily for 9 days as Klucel suspension starting 24 hrs after tumor inoculation. Format: functional. The conditions noted are these: route intraperitoneal. In a few lines: as §3
Data set [21] concerns P388. Put plainly: Antitumor activity against mouse P388 cells allografted in female BDF1 mouse assessed as change in body weight at 12.5 mg/kg, ip administered daily for 9 days as Klucel suspension starting 24 hrs after tumor inoculation. It is filed as functional. To be noted: route intraperitoneal. In a few lines:
as §3

Data set [22] has as its system P388. Put plainly: Antitumor activity against mouse P388 cells allografted in male CDF1 mouse assessed as change in body weight at 6.25 mg/kg, ip administered daily for 9 days as Klucel suspension starting 24 hrs after tumor inoculation. To be noted: route intraperitoneal. Format: functional. A digest of the protocol: as §3
Data set [23] relates to Mus musculus. Nature of the data set: Toxicity in female BDF1 mouse allografted with mouse P388 cells assessed as animal survival at 25 mg/kg, ip administered daily for 9 days as Klucel suspension starting 24 hrs after tumor inoculation. It is filed as organism-based. Further details: dose 25 mg/kg, route intraperitoneal. To be noted: in vivo. A digest of the protocol: as §4

In data set [24] the test system is P388. Nature of the data set: Antitumor activity against mouse P388 cells allografted in female BDF1 mouse assessed as change in body weight at 6.25 mg/kg, ip administered daily for 9 days as Klucel suspension starting 24 hrs after tumor inoculation. The conditions noted are these: route intraperitoneal. It is filed as functional. A digest of the protocol: as §3

Structures are written as SMILES.

In the case of `CC(=O)OCc1c(COC(C)=O)c(-c2ccccc2)n2c1CCC2`, the T/C was 142% in the data set with P388 [1]; 87% in the data set with P388 [6]; 110% in the data set on P388 [7]; 79% in the data set with P388 [8]; 49% in the data set on P388 [10]; 125% in the data set on P388 [13]. Moreover, the T/C with P388 [17] was 133%. Besides, the Activity in the data set with L1210 [2] was -2.8 g; in the data set with P388 [3], 0.5 g; with L1210 [4], -2.6 g; in the data set with P388 [5] it was -2.8 g; in the data set with P388 [9], -2 g; with Mus musculus [11], “Non-toxic”. For the same molecule, the Activity in the data set on L1210 [12] is on record as -2.3 g; in the data set on Mus musculus [14] it was “Non-toxic”; in the data set on Mus musculus [15], “Toxic”; with P388 [16], -6.1 g; with Mus musculus [19] it was “Non-toxic”; in the data set on P388 [20], -0.2 g. The Activity in the data set with P388 [21] is recorded as -1.2 g; with P388 [22], -0.3 g; in the data set on Mus musculus [23] it was “Non-toxic”; in the data set with P388 [24], -0.4 g. The EC50 in data set [18] was greater than 100 µg/mL.

Broadly, the T/C is the ratio of treated to control.

The values are drawn from ChEMBL document CHEMBL3244396, “Synthesis and antileukemic activity of 5-substituted 2,3-dihydro-6,7-bis(hydroxymethyl)-1H-pyrrolizine diesters” (J Med Chem, 1977).
